Results: ChEMBL document CHEMBL1122484, “An analysis of 1-(2-chloroethyl)-1-nitrosourea activity at the cellular level” (J Med Chem, 1983)

How the values were obtained:
P388 [1] = assay: Mean value for the exposure for P388 to the drug for a period of 60 min; type: functional; conditions: Mus musculus, P388, 1 h; read-out: ED50 (the source's name)
Summary of the method: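 P388 mouse leukemia cells in log-phase suspension culture (Fischer's medium, 10% horse serum) at 1 × 10^6 cells/mL, exposed at 37 °C, pH 7.4, to graded initial drug concentrations (ethanol/water vehicle, <0.1% ethanol) in duplicate tubes for the stated period. Cells then diluted to 6.6 × 10^4 cells/mL in fresh medium, grown 48 h, Coulter counted; ED50 = dose giving 50% decrease in cell number versus untreated.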

[2] = Pharmacokinetic parameter k2 was determined; type: ADME
Summary of the method: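 First-order rate constant for chemical conversion of the parent nitrosourea to its active alkylating intermediate. Measured in aqueous buffer or human serum at pH 7.4 and 37 °C.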

[3] = Carbamoylating activity was determined; type: ADME
P388 [4] = assay: Mean value for the exposure for P388 to the drug following a variety of treatment schedules at pH 7.4 and 37 degree; conditions: Mus musculus, read-out: ED50 (the source's name)
[5] = Alkylating activity was determined; type: ADME

SMILES | EC50 (P388 [1]) [µM] | k2 [2] [min⁻¹] | Carbamoylating activity [3] | EC50 (P388 [4]) [µM] | Alkylating activity [5]
O=NN(CCCl)C(=O)NC1CCC(=O)NC1=O (stereo not given) | 8.1 | 0.027 | 24 | 6.5 | 360
NC(=O)N(CCCl)N=O | 6 | 0.53 | 20 | 5.7 | 1000
O=NN(CCCl)C(=O)NCCCl [CARMUSTINE] | 13.3 | 0.014 | 70 | 6.3 | 260
O=NN(CCCl)C(=O)N[C@H]1C(O)O[C@H](CO)[C@@H](O)[C@@H]1O (stereo not given in full) [CHLOROZOTOCIN] | 17 | 0.033 | 2 | 11.7 | 450
O=NN(CCCl)C(=O)NC1CCCCC1 [LOMUSTINE] | 13 | 0.013 | 100 | 6.7 | 100
